Assays:
MGC-803 = test: Cytotoxicity against human MGC803 cells assessed as reduction in cell viability measured after 72 hrs by CCK8 assay; format: functional, cell-based; conditions: MGC-803, 72 h
How it was run: (§1)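 MGC803 or AGS cells (RPMI 1640, 10% FBS, 5% CO₂, 37 °C) plated at 3 × 10³ per well overnight, then exposed to 0.1–10 μM for 72 h. Viability was read by CCK8 absorbance at 450 nm, and IC₅₀ was calculated from the concentration series.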

AGS = test: Cytotoxicity against human AGS cells assessed as reduction in cell viability measured after 72 hrs by CCK8 assay; format: functional, cell-based; how it was run: as §1

For C/C=C(\C)C(=O)C1=C2C3=CN(C/C=C(\C)CCC=C(C)C)C(/C=C/[C@@H](C)CC)=CC3=C(Cl)C(=O)[C@@]2(C)OC1=O, the IC50 (MGC-803) was 720 nM and the IC50 (AGS) was 120 nM.

CC[C@H](C)/C=C/C1=CC2=C(Cl)C(=O)[C@@]3(C)OC(=O)C(C(=O)[C@H](C)[C@@H](C)O)=C3C2=CN1CC=C(C)C was tested, and the IC50 (MGC-803) was 2700 nM and the IC50 (AGS) was 6500 nM.

CCC(=O)C1=C2C3=CN(C/C=C(\C)CCC=C(C)C)C(/C=C/[C@@H](C)CC)=CC3=C(Cl)C(=O)[C@@]2(C)OC1=O gave an IC50 (MGC-803) of 2200 nM and an IC50 (AGS) of 1200 nM.

Source: ChEMBL document CHEMBL4610092, “Cytotoxic Nitrogenated Azaphilones from the Deep-Sea-Derived Fungus Chaetomium globosum MP4-S01-7” (J Nat Prod, 2020)
